Assay outcomes from PubChem.
CSN deneddyl inh – CSN deneddylation inhibition. inhibition, % at 12.5 µM. Q92905. Purified CSN, SCF-Nedd8-OG deneddylation, fluorescence polarization. AID 651999. 360,000 compounds, 0.38% hits;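 active means pattern-corrected inhibition above about 35%, with an unprinted fluorescence ratio check between 0.5 and 1.5, limit read from the data, passing the limit was not always enough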;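 further: 0% = enzyme with substrate and 100% = substrate without enzyme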
Target sequence (Q92905 whole entry, looked up, one chain of several): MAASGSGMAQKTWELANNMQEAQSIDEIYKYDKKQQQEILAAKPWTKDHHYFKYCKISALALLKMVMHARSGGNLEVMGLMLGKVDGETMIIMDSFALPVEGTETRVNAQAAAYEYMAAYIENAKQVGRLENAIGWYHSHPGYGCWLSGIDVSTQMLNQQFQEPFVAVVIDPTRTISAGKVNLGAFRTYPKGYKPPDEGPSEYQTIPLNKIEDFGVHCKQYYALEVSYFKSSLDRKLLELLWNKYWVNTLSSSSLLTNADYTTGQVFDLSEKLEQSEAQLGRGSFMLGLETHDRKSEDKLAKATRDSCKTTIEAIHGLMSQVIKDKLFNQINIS
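Material: human Csn5 produced in HEK293T cells; Input: enzyme 0.24 nM; Reagent: SCFSkp2-Nedd8OG substrate at 10 nM final; Dosing: 12.5 µM compound; Incubation: 90 min reaction at room temperature; Detection: fluorescence polarization of the substrate; Evaluation: % inhibition of substrate cleavage by Csn5; Control set: substrate-only high control, full reaction low control.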
LEDGF integ inh – blocks HIV-1 LEDGF/p75-dependent DNA integration; TR-FRET IN-LEDGF/p75 DNA integration, Eu/Cy5; 370,000 compounds, 0.64% hits; inhibition, % at 3.7 µM;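 active means inhibition above the screen-wide mean plus 3 SD, cut at about 13% in these data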;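 further: signal is the Cy5 over europium emission ratio at 671 and 618 nm; 0% = plate median of compound wells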
MBD2 DNA inh – blocks human MBD2 binding to methylated DNA | 370,000 compounds, 0.31% hits | inhibition, % at 4.4 µM | TR-FRET, MBD2 binding to methylated oligonucleotide; in the data active means inhibition above about 13%
ATG4B inh – inhibitors of human ATG4B cysteine protease; Q9Y4P1; ATG4B cleavage of LC3-PLA2, NBD-HPC fluorescence, 1 h; inhibition, % at 8.33 µM; 340,000 compounds, 0.51% hits; AID 504462; in the data active means inhibition above about 40%
Target sequence (Q9Y4P1 whole entry, looked up): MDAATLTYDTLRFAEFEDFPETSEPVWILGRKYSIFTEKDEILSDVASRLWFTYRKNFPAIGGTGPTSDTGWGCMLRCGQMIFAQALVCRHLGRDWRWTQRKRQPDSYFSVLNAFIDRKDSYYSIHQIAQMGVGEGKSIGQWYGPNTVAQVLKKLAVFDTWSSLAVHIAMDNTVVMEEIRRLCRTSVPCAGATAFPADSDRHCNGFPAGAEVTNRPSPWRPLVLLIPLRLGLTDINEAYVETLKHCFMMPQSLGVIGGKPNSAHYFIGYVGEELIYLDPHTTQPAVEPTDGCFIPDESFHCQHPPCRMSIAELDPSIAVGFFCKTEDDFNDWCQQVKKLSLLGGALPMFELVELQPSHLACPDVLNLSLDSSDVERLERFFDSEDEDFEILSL
UHRF1 MBD2 ctr – blocks human UHRF1 binding to methylated DNA. AID 687016. UHRF1 binding to methylated oligo, TR-FRET. 370,000 compounds, 0.75% hits. inhibition, % at 4.4 µM. Q96T88; in the data active means inhibition above about 21%;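 further: UHRF1 SRA domain binding a hemimethylated CpG hairpin DNA probe; 0% = median of test compound wells and 100% = reference inhibitor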
rCAG binder – binds r(CAG) RNA repeats | r(CAG) RNA repeat, TO-PRO-1 dye displacement fluorescence | 370,000 compounds, 1.3% hits | inhibition, % at 3 µM;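 active means inhibition above the plate cutoff, the mean of all test compounds on that plate plus 3 SD, cut at about 35% in these data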;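 further: 0% = DMSO alone and 100% = 100 µM mitoxantrone as full dye displacement; higher means more dye released from RNA so lower well fluorescence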
IN multimer up – counter-screen for LEDGF/p75 integration inhibitors: HIV-1 integrase multimerization activators; TR-FRET HIV-1 integrase multimerization, biochemical; shares compounds with LEDGF integ inh; 2,000 compounds, 17% hits; activation, % at 7.7 µM; AID 1053131; in the data active means activation above about 8.9%
TRFRET interf – counter-screen for LEDGF/p75 integration inhibitors: TR-FRET optical interference | inhibition, % at 7.7 µM | AID 1053135 | 2,000 tested, under 10 active | TR-FRET optical interference counterscreen, HIV-1 IN multimerization | shares compounds with LEDGF integ inh;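 active means inhibition above the mean over all tested compounds plus 3 SD, which no compound reached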;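 further: 0% = integrase with antibodies and DMSO and 100% = antibodies without integrase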
LEDGF integ conf – confirmation of HIV-1 LEDGF/p75-dependent integration inhibitors. shares compounds with LEDGF integ inh. TR-FRET LEDGF/p75-dependent HIV-1 integration, biochemical. inhibition, % at 3.7 µM. 2,000 compounds, 36% hits; in the data active means inhibition above about 14%
An asterisk follows results filed as active; · = not tested or not shown. Sampled rows, rich in hits. Any-hit rate of the full collection: about 3.1%.

SMILES | CSN deneddyl inh | LEDGF integ inh | MBD2 DNA inh | ATG4B inh | UHRF1 MBD2 ctr | rCAG binder | IN multimer up | TRFRET interf | LEDGF integ conf
CCNC(=S)NNC(=O)CSc1nnc(-c2ccccc2)n1-c1ccc(Cl)cc1 | · | 1.9 | -4.7 | · | -4.6 | 11.9 | · | · | ·
CCc1nc2ccc(C(=O)NCc3cccs3)cn2c1N(CCC(C)C)CCN(C)C | -6.0 | 13.9* | -2.0 | · | -2.6 | 0.1 | 0.1 | -0.4 | 5.8
COc1ccc(-c2cc(=O)c3cc(O)ccc3o2)cc1 | 0.9 | -4.1 | -8.2 | -14.8 | -3.8 | 8.0 | · | · | ·
Cc1nnc(N/N=C\c2ccc(-c3ccccc3[N+](=O)[O-])o2)n1N | 2.8 | 42.7* | -2.3 | -7.0 | 4.3 | 3.6 | 4.0 | -14.2 | -5.3
CN(Cc1ccccc1)Cc1nc2c(c(=O)n(C)c(=O)n2C)n1CCc1ccccc1 | 8.2 | 22.7* | -4.3 | -0.3 | 2.6 | -5.0 | 0.2 | -1.2 | -1.4
COc1ccc2nc(NCCNC(=S)NCCCN3CCOCC3)c(C#N)cc2c1 | -4.0 | 35.4* | -4.8 | -5.5 | 0.3 | 1.1 | 0.8 | -3.9 | -6.8
CCN(CC)c1ccc(N=C2C=CC(=O)C=C2NC(C)=O)cc1 | 2.9 | 72.9* | 0.1 | -18.2 | 17.2 | 25.3 | 36.4* | -183.6 | 34.5*
CCOc1ccc(NC(=S)N2CCC(C(=O)c3ccc(F)cc3)CC2)cc1 | -0.8 | 2.0 | 3.8 | 0.3 | 0.4 | -3.7 | · | · | ·
O=C(CC1Sc2ccccc2NC1=O)Nc1cccnc1 (stereo unspecified) | -1.1 | 0.3 | -3.2 | -9.0 | -1.3 | -0.3 | · | · | ·
CCCCCCCCN1C(=O)[C@@H](CC(=O)NCc2ccccc2)C[C@@]2(C(=O)OC)C1=C[C@H](COCc1ccccc1)O[C@@H]2C | · | -5.8 | 2.0 | · | 0.2 | 8.0 | · | · | ·
COC(=O)[C@H]1C[C@@]2(c3ccccc3)c3ccccc3N[C@H]2N1 | · | 4.7 | -3.5 | · | 3.8 | 1.9 | · | · | ·
COc1ccc(-c2csc(NC(=O)CSc3nnnn3C)n2)cc1OC | 3.6 | -5.7 | 3.5 | -1.8 | 3.7 | 3.5 | · | · | ·
Fc1cccc(COc2ccccc2CNc2ccccc2)c1 | -9.4 | -0.7 | -1.5 | 20.0 | -1.1 | 2.5 | · | · | ·
CC(C)CCOC(=O)/C(=C/c1ccco1)NC(=O)/C=C/c1ccccc1 | 9.9 | 4.8 | -0.9 | 26.6 | -3.2 | 11.7 | · | · | ·
COc1ccc(OC)c(CC(NC(C)=O)C(=O)NC2CCN(c3c(Cc4ccccc4)c(C)nc4ncnn34)CC2)c1 (stereo unspecified) | -5.6 | -0.3 | 5.0 | -8.5 | 18.9 | -7.6 | · | · | ·
N=C1c2ccccc2CN1NC(=O)c1cccc(S(=O)(=O)N2CCCC2)c1 | 0.8 | 89.1* | -6.1 | -3.2 | -4.1 | -1.6 | -1.2 | 6.1 | -3.9
O=c1cc(-c2ccc(Cl)c(Cl)c2)[nH][nH]1 | -0.6 | 14.8* | -6.7 | 15.6 | 7.3 | 25.9 | 2.0 | -7.2 | 13.7*
CC(C)C[C@@H]1COc2cc(N3CCCC3)ccc2S(=O)(=O)N1C | · | 1.2 | -4.6 | · | 0.2 | -1.5 | · | · | ·
CCOc1ccc(N(CC(=O)NC2CCCC2)S(=O)(=O)c2c(C)[nH]c(=O)[nH]c2=O)cc1 | -2.8 | 51.4* | -2.4 | -11.7 | 2.2 | 2.0 | 0.6 | -2.2 | -9.2
COc1ccc(C(=O)OCC(=O)NC2CCCCCCC2)cc1OC | -5.3 | 27.2* | 1.4 | -3.5 | 2.2 | -2.0 | 1.0 | -4.8 | 2.0
COC(=O)C1=C(C)N(CCCC(=O)O)C(=O)NC1c1cc2c(cc1[N+](=O)[O-])OCO2 (stereo unspecified) | -4.9 | 27.4* | 1.9 | 4.2 | 14.1 | 11.1 | 26.4* | -93.6 | 48.4*
Cc1[nH]c2ccccc2c1CC(=O)Nc1ccc(Nc2cccnc2)c(-c2cc(C(F)(F)F)cc(C(F)(F)F)c2)c1 | · | -3.5 | -2.1 | · | 0.0 | 6.3 | · | · | ·
CCCSc1nc(O)c(C2OC(=O)c3c2ccc(OC)c3OC)c(=O)n1C (stereo unspecified) | 0.4 | 0.4 | 4.0 | -4.6 | -0.1 | 9.8 | · | · | ·
COC(=O)[C@]12C[C@H](CC(=O)NCCc3ccccc3OC)C(=O)N(Cc3cccc4ccccc34)C1=C[C@H](C1CCCC1)O[C@@H]2C | · | 1.6 | -2.0 | · | 2.2 | 9.7 | · | · | ·
CCCNC(=O)C1(C)CCCN(C(=O)c2cc(C)nn2C(C)(C)C)C1 (stereo unspecified) | 0.5 | 28.2* | 6.4 | · | -0.2 | -1.6 | -3.6 | 18.1 | 0.4
SMILES | CSN deneddyl inh | LEDGF integ inh | MBD2 DNA inh | ATG4B inh | UHRF1 MBD2 ctr | rCAG binder | IN multimer up | TRFRET interf | LEDGF integ conf
CCCc1cc(=O)n2[nH]c(C)c(-c3ccccc3)c2n1 | -6.5 | -0.9 | -2.7 | -0.4 | -0.6 | 1.4 | · | · | ·
CC(=O)c1cc(-c2cccc(Cl)c2O)c(=O)n2c1CCC2 | · | -1.6 | 1.8 | · | 4.2 | 7.2 | · | · | ·
CC1=CC(=O)C(C(C)C)=C/C1=N\OS(=O)(=O)c1ccccc1 | · | -0.7 | 0.9 | · | -0.2 | · | · | · | ·
CC(C)CCNC(=O)CSc1nc2c(c(=O)[nH]1)CCC2 | · | -1.1 | -4.6 | · | -3.0 | · | · | · | ·
COc1ccc(NC(=O)CCCN2C(=O)C(c3ccccc3)Oc3cccnc32)cc1OC (stereo unspecified) | 2.8 | -3.9 | -1.2 | -3.4 | 2.2 | -2.3 | · | · | ·
C=CCN(Cc1ccccc1)C(C#CC(=C)C)Cc1ccccc1 (stereo unspecified) | · | 2.5 | -1.6 | · | -3.0 | 0.5 | · | · | ·
CCCn1c(CN(C)Cc2ccccc2)nc2c1c(=O)n(C)c(=O)n2C | 0.8 | 1.6 | -1.4 | -2.9 | -0.6 | -6.2 | · | · | ·
O=C(NC12CC3CC(CC(C3)C1)C2)N1CCN(c2ccccn2)CC1 | 2.5 | 49.4* | 3.9 | -4.8 | -0.5 | -5.3 | -0.2 | 1.0 | -7.5
O=c1c2ccccc2c(-c2cccc(C(F)(F)F)c2)nn1-c1ccccc1 | 3.1 | -1.8 | -1.1 | 12.3 | -2.2 | -1.1 | · | · | ·
CCC[C@H]1[C@@H](NCC2CCCCC2)CC[C@@]23CCCN2C(=O)CCC[C@@H]13 | · | 0.3 | -1.6 | · | -0.9 | · | · | · | ·
COCC(=O)N1[C@H](CO)[C@@H](c2ccc(-c3cccnc3)cc2)[C@H]1CN(C)S(=O)(=O)c1ccccc1[N+](=O)[O-] | · | 5.6 | -0.2 | · | -2.9 | 7.2 | · | · | ·
Cc1ccc(OCc2cc(C(=O)N3CC4C[C@@H]5CC3C[C@H](C4)C5)no2)cc1C | 0.6 | -1.7 | 1.1 | -3.1 | 3.9 | -1.3 | · | · | ·
Cc1noc(/C=C/N(C)C)c1S(=O)(=O)N1CCCC(C(=O)Nc2ccc3c(c2)OCO3)C1 (stereo unspecified) | 2.0 | 14.7* | 1.2 | -3.9 | 0.0 | 22.7 | -1.2 | 6.2 | -4.2
Cc1nnc(N/N=C/c2ccc(-c3ccccc3F)o2)n1N | -0.3 | 43.6* | -0.5 | -5.6 | 2.9 | 1.5 | 5.7 | -20.1 | 6.4
Fc1ccc(Nc2cncc(-c3ccsc3)c2)cc1Cl | 0.2 | 38.3* | 5.0 | · | 12.3 | 7.2 | -0.1 | 0.1 | 15.8*
